# Results reported in publication PMC5381633 (Genome Biology and Evolution, 2017).
# Columns and labels:
# tunicate LXR = conditions: ref Reschly et al. 2008; cited from earlier work
# L. japonicum LXR = molecular target: T1, L. japonicum LXR (Lethenteron camtschaticum, UniProt A0A1S6EKM6); test: GAL4-LBD chimeric receptor luciferase transactivation assay in COS-1 cells; format: cell-based
# T1 sequence (A0A1S6EKM6 89-387): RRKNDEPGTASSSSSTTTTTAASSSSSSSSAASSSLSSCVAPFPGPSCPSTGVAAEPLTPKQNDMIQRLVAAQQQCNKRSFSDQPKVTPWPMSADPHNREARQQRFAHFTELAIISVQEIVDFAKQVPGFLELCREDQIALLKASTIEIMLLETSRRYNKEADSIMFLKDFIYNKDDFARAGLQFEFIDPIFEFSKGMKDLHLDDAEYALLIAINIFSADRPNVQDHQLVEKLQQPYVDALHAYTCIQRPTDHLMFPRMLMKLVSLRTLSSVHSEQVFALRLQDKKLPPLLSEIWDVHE
# Summary of the method: (§1)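 The receptor's ligand-binding domain plus hinge was fused to the GAL4 DBD in pBIND. COS-1 cells were seeded 24 h before lipofection with 500 ng receptor plasmid and 1,000 ng GAL4UAS-luc2P reporter. After 5 h, medium became phenol red-free DMEM/10% charcoal-stripped FBS with compound in DMSO (oxysterols 10^1–10^5.5 nM). Dual-luciferase was read 24 h post-transfection, in triplicate over three experiments, as mean ± SE. EC50 came from sigmoidal dose–response curves. Normalized fold activation was compared by one-way ANOVA/Holm–Sidak.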
# LXRα = conditions: human and mouse LXRs; ref Reschly et al. 2008; cited from earlier work
# LXRβ = conditions: human and mouse LXRs; ref Reschly et al. 2008; cited from earlier work
# L. erinacea LXRα = molecular target: T2, L. erinacea LXRα (Leucoraja erinacea, UniProt A0A1S6EKM1); test: GAL4-LBD chimeric receptor luciferase transactivation assay in COS-1 cells; format: cell-based; conditions: all tested concentrations, P < 0.001
# T2 sequence (A0A1S6EKM1 181-451): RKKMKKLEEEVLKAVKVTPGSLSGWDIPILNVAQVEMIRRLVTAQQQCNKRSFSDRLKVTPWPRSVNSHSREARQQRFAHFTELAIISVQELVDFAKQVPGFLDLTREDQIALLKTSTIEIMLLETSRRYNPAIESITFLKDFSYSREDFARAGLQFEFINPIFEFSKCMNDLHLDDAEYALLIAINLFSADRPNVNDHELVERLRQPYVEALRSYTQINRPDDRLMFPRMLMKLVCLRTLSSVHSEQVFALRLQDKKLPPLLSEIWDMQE
# Summary of the method: as §1
# L. erinacea LXRβ = molecular target: T3, L. erinacea LXRβ (Leucoraja erinacea, UniProt A0A1S6EKM5); test: as above; format: cell-based; conditions: all tested concentrations, P < 0.001
# T3 sequence (A0A1S6EKM5 2-271): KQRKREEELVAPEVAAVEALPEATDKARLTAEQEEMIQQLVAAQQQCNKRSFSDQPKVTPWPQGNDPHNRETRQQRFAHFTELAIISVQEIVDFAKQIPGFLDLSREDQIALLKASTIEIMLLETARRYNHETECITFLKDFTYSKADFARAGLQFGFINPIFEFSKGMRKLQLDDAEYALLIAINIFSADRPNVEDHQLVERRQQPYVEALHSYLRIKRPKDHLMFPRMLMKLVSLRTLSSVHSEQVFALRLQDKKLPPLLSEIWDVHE
# Summary of the method: as §1
# B. lanceolatum LXR = molecular target: T4, B. lanceolatum LXR (Branchiostoma lanceolatum, UniProt A0A8J9ZB24); test: as above; format: cell-based
# T4 sequence (A0A8J9ZB24 168-437): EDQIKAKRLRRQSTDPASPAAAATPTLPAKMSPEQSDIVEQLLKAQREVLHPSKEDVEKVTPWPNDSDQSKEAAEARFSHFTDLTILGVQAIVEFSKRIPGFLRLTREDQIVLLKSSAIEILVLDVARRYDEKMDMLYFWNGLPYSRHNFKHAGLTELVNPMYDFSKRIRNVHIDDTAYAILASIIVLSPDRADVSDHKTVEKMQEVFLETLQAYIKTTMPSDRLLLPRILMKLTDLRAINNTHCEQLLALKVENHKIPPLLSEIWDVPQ
# Summary of the method: as §1
transcriptional activation of lamprey LXR (in words) (L. japonicum LXR),SMILES,activation of tunicate LXR (in words) (tunicate LXR),activation of LXRα (in words) (LXRα),activation of LXRβ (in words) (LXRβ),also measured
–,C[C@@]12CCC[C@H]1[C@@H]1CC[C@H]3C[C@@H](O)CC[C@]3(C)[C@H]1CC2 [androstanol],induced,–,–,–
strongly induced,"C[C@H](CC[C@@H]1OC1(C)C)[C@H]1CC[C@H]2[C@@H]3CC=C4C[C@@H](O)CC[C@]4(C)[C@H]3CC[C@]12C [24,25-EC, 24(S),25-epoxycholesterol]",–,robustly activated,robustly activated,–
significant activations,O=S(=O)(c1ccccc1)N(CC(F)(F)F)c1ccc(C(O)(C(F)(F)F)C(F)(F)F)cc1 [T0901317],–,–,–,"agonistic response, little skate LXRα (in words) (L. erinacea LXRα): significant activations; agonistic response, little skate LXRβ (in words) (L. erinacea LXRβ): significant activations"
–,C[C@]12CC[C@@H](O)C[C@@H]1CC[C@@H]1[C@@H]2CC[C@]2(C)C=CC[C@@H]12 [androstenol],induced,–,–,–
strongly induced,"CC(C)[C@@H](O)CC[C@@H](C)[C@H]1CC[C@H]2[C@@H]3CC=C4C[C@@H](O)CC[C@]4(C)[C@H]3CC[C@]12C [24-HC, 24(S)-hydroxycholesterol]",–,robustly activated,robustly activated,"transcriptional activation of amphioxus LXR (in words) (B. lanceolatum LXR): residually, but significantly, activated"
–,"O=Cc1c2[nH]c3ccccc3c2cc2[nH]c3ccccc3c12 [6-Formylindolo(3,2-b)carbazole]",strongly activated,–,–,–

SMILES,transcriptional activation of lamprey LXR (in words) (L. japonicum LXR),activation of tunicate LXR (in words) (tunicate LXR),activation of LXRα (in words) (LXRα),activation of LXRβ (in words) (LXRβ),also measured
"C[C@H](CCCC(C)(C)O)[C@H]1CC[C@H]2[C@@H]3CC=C4C[C@@H](O)CC[C@]4(C)[C@H]3CC[C@]12C [25-HC, 25-hydroxycholesterol]","prominent and statistically significant (P < 0.001), yet only at higher concentrations",–,lower transcriptional responses,lower transcriptional responses,–
